Experimental data published in ChEMBL document CHEMBL3797184, “Benzo[d]thiazol-2-yl(piperazin-1-yl)methanones as new anti-mycobacterial chemotypes: Design, synthesis, biological evaluation and 3D-QSAR studies” (Eur J Med Chem, 2016).
≈ marks a conversion by molar mass, not a printed value.

Columns and labels:
[1] = tested on: Mycobacterium tuberculosis; test: Antitubercular activity against Mycobacterium tuberculosis H37Rv ATCC 27294 after 28 days by two-fold serial dilution method; type: functional; details: for MIC: Mycobacterium tuberculosis, H37Rv ATCC 27294, 672 h
Method in brief: (§1)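 NCCLS-recommended agar dilution run in triplicate against H37Rv ATCC 27294. Two-fold dilutions (50.0 to 0.4 µg/mL) in Middlebrook 7H11 agar with OADC. Inoculum came from fresh 7H11/OADC slants, adjusted to 1 mg/mL wet weight in 0.05% Tween 80 saline and diluted 10^-2 (~10^7 cfu/mL). 5 µL was spotted per tube, incubated at 37 °C and read at 28 days as MIC.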

[2] = tested on: Mycobacterium tuberculosis; test: Antitubercular activity against Mycobacterium tuberculosis clinical isolate by BACTEC 460 TB method; type: functional
[3] = Cytotoxicity against mouse RAW264.7 cells at 50 ug/ml after 72 hrs by MTT assay; type: cell-based; details: read-out: INH
[4] = Therapeutic index, ratio of cytotoxicity against mouse RAW264.7 cells to antitubercular activity against Mycobacterium tuberculosis H37Rv ATCC 27294; type: cell-based; details: read-out: TI
[5] = tested on: Mycobacterium tuberculosis; test: Antitubercular activity against Mycobacterium tuberculosis […] by microplate Alamar blue assay; type: functional
[6] = tested on: Mycobacterium tuberculosis; test: Antitubercular activity against Mycobacterium tuberculosis; type: functional; method in brief: as §1

## CCOC(=O)c1nc2ccccc2s1
[1]
  MIC: 121 µM (≈ 25 µg/mL)

## O=C(c1nc2ccccc2s1)N1CCSCC1
[1]
  MIC: 94.6 µM (≈ 25 µg/mL)

## Cc1c(CN2CCN(C)CC2)cc(-c2ccc(Cl)cc2)n1-c1ccc(Cl)cc1
[2]
  MIC: 1.5 µg/mL (≈ 3.62 µM)

## O=C(c1nc2cc(Cl)ccc2s1)N1CCN(c2cnccn2)CC1
[1]
  -logMIC: 4.76
  MIC: 17.4 µM (≈ 6.25 µg/mL)
[3]
  cytotoxicity at 72 h, 50 ug/ml: 54.9%

## O=C(c1nc2ccccc2s1)N1CCN(c2ccncc2)CC1
[1]
  -logMIC: 5.02
  MIC: 9.63 µM (≈ 3.12 µg/mL)
[3]
  cytotoxicity at 72 h, 50 ug/ml: 62%

## O=C(c1nc2cc(Cl)ccc2s1)N1CCN(C(c2ccccc2)c2ccccc2)CC1
[1]
  -logMIC: 5.76
  MIC: 1.74 µM (≈ 0.78 µg/mL)
[3]
  cytotoxicity at 72 h, 50 ug/ml: 52.9%

## COc1ccc(N2CCN(C(=O)c3nc4ccccc4s3)CC2)cc1
[1]
  -logMIC: 4.45
  MIC: 35.4 µM (≈ 12.5 µg/mL)

## CC(=O)c1ccc(N2CCN(C(=O)c3nc4ccccc4s3)CC2)cc1
[1]
  -logMIC: 5.37
  MIC: 4.27 µM (≈ 1.56 µg/mL)
[3]
  cytotoxicity at 72 h, 50 ug/ml: 62.3%

## CCOC(=O)c1nc2cc(Cl)ccc2s1
[1]
  MIC: 12.9 µM (≈ 3.13 µg/mL)
[3]
  cytotoxicity at 72 h, 50 ug/ml: 37.4%

## COc1ccccc1N1CCN(C(=O)c2nc3cc(Cl)ccc3s2)CC1
[1]
  -logMIC: 5.09
  MIC: 8.06 µM (≈ 3.13 µg/mL)
[3]
  cytotoxicity at 72 h, 50 ug/ml: 63.4%

## CC(=O)c1ccc(N2CCN(C(=O)c3nc4cc(C(F)(F)F)ccc4s3)CC2)cc1
[1]
  -logMIC: 4.84
  MIC: 14.4 µM (≈ 6.25 µg/mL)
[3]
  cytotoxicity at 72 h, 50 ug/ml: 30.6%

## COc1ccccc1N1CCN(C(=O)c2nc3ccccc3s2)CC1
[1]
  -logMIC: 5.05
  MIC: 8.84 µM (≈ 3.12 µg/mL)
[3]
  cytotoxicity at 72 h, 50 ug/ml: 53.4%

## O=C(c1nc2ccccc2s1)N1CCN(c2ccccc2)CC1
[1]
  -logMIC: 5.32
  MIC: 4.82 µM (≈ 1.56 µg/mL)
[3]
  cytotoxicity at 72 h, 50 ug/ml: 67.2%

## COc1ccccc1N1CCN(C(=O)c2nc3cc(C(F)(F)F)ccc3s2)CC1
[1]
  MIC: 59.3 µM (≈ 25 µg/mL)

## O=C(c1nc2cc(C(F)(F)F)ccc2s1)N1CCOCC1
[4]
  selectivity ratio: > 60
[1]
  MIC: 2.47 µM (≈ 0.781 µg/mL)
[3]
  cytotoxicity at 72 h, 50 ug/ml: 24.6%

## O=C(c1nc2cc(Cl)ccc2s1)N1CCOCC1
[1]
  MIC: 22.1 µM (≈ 6.25 µg/mL)
[3]
  cytotoxicity at 72 h, 50 ug/ml: 26.1%

## CCOC(=O)c1nc2cc(C(F)(F)F)ccc2s1
[1]
  MIC: 22.7 µM (≈ 6.25 µg/mL)
[3]
  cytotoxicity at 72 h, 50 ug/ml: 29.1%

## O=C(c1nc2cc(C(F)(F)F)ccc2s1)N1CCN(c2ccccc2)CC1
[1]
  MIC: 31.9 µM (≈ 12.5 µg/mL)

## O=C(c1nc2cc(Cl)ccc2s1)N1CCN(c2ccccc2)CC1
[1]
  -logMIC: 4.76
  MIC: 17.5 µM (≈ 6.25 µg/mL)
[3]
  cytotoxicity at 72 h, 50 ug/ml: 41.2%

## O=C(c1nc2cc(C(F)(F)F)ccc2s1)N1CCN(c2ccncc2)CC1
[1]
  -logMIC: 5.1
  MIC: 7.96 µM (≈ 3.12 µg/mL)
[3]
  cytotoxicity at 72 h, 50 ug/ml: 17.5%

## COc1ccc(N2CCN(C(=O)c3nc4cc(C(F)(F)F)ccc4s3)CC2)cc1
[1]
  -logMIC: 5.13
  MIC: 7.42 µM (≈ 3.13 µg/mL)
[3]
  cytotoxicity at 72 h, 50 ug/ml: 19.4%

## CC(=O)c1ccc(N2CCN(C(=O)c3nc4cc(Cl)ccc4s3)CC2)cc1
[1]
  -logMIC: 5.41
  MIC: 3.9 µM (≈ 1.56 µg/mL)
[3]
  cytotoxicity at 72 h, 50 ug/ml: 30.8%

## CN1CCN(C(=O)c2nc3cc(C(F)(F)F)ccc3s2)CC1
[1]
  -logMIC: 4.72
  MIC: 19 µM (≈ 6.25 µg/mL)
[3]
  cytotoxicity at 72 h, 50 ug/ml: 12.6%

## O=C(c1nc2cc(C(F)(F)F)ccc2s1)N1CCCCC1
[1]
  MIC: 39.8 µM (≈ 12.5 µg/mL)

## CC(=O)N1CCN(C(=O)c2nc3cc(C(F)(F)F)ccc3s2)CC1
[1]
  -logMIC: 5.36
  MIC: 4.37 µM (≈ 1.56 µg/mL)
[3]
  cytotoxicity at 72 h, 50 ug/ml: 20.2%

## CN1CCN(C(=O)c2nc3cc(Cl)ccc3s2)CC1
[1]
  MIC: 84.5 µM (≈ 25 µg/mL)

## O=C(c1nc2ccccc2s1)N1CCCCC1
[1]
  MIC: 101 µM (≈ 25 µg/mL)

## COc1ccc(N2CCN(C(=O)c3nc4cc(Cl)ccc4s3)CC2)cc1
[1]
  -logMIC: 5.09
  MIC: 8.06 µM (≈ 3.13 µg/mL)
[3]
  cytotoxicity at 72 h, 50 ug/ml: 42.8%

## O=C(c1nc2cc(Cl)ccc2s1)N1CCN(c2ccncc2)CC1
[1]
  -logMIC: 4.46
  MIC: 34.8 µM (≈ 12.5 µg/mL)

## O=C(c1nc2cc(C(F)(F)F)ccc2s1)N1CCN(c2cnccn2)CC1
[1]
  -logMIC: 5.1
  MIC: 7.94 µM (≈ 3.12 µg/mL)
[3]
  cytotoxicity at 72 h, 50 ug/ml: 28.1%

## CN1CCN(/N=C\c2cc(C(F)(F)F)nc3c(C(F)(F)F)cccc23)CC1
[5]
  MIC: 3.56 µg/mL (≈ 9.12 µM)

## CC(=O)N1CCN(C(=O)c2nc3cc(Cl)ccc3s2)CC1
[1]
  -logMIC: 4.41
  MIC: 38.6 µM (≈ 12.5 µg/mL)

## CN1CCN(C(=O)c2nc3ccccc3s2)CC1
[1]
  -logMIC: 4.92
  MIC: 12 µM (≈ 3.13 µg/mL)
[3]
  cytotoxicity at 72 h, 50 ug/ml: 52.1%

## O=C(c1nc2ccccc2s1)N1CCN(c2cnccn2)CC1
[1]
  -logMIC: 4.72
  MIC: 19.2 µM (≈ 6.25 µg/mL)
[3]
  cytotoxicity at 72 h, 50 ug/ml: 65.3%

## O=C(c1nc2ccccc2s1)N1CCN(C(c2ccccc2)c2ccccc2)CC1
[1]
  -logMIC: 5.72
  MIC: 1.89 µM (≈ 0.782 µg/mL)
[3]
  cytotoxicity at 72 h, 50 ug/ml: 60.7%

## O=C(c1nc2ccccc2s1)N1CCOCC1
[1]
  MIC: 6.28 µM (≈ 1.56 µg/mL)
[3]
  cytotoxicity at 72 h, 50 ug/ml: 36.2%

## O=C(c1nc2cc(Cl)ccc2s1)N1CCCCC1
[1]
  MIC: 44.5 µM (≈ 12.5 µg/mL)

## O=C(c1nc2cc(C(F)(F)F)ccc2s1)N1CCN(C(c2ccccc2)c2ccccc2)CC1
[1]
  MIC: 51.9 µM (≈ 25 µg/mL)

## O=C(c1nc2cc(Cl)ccc2s1)N1CCSCC1
[1]
  MIC: 20.9 µM (≈ 6.25 µg/mL)
[3]
  cytotoxicity at 72 h, 50 ug/ml: 62.5%

## CC(C)C(NC(=O)OCC1c2ccccc2-c2ccccc21)C(=O)O/N=C1\c2ccccc2-c2c1c(N1CCN(c3ccccn3)CC1)nc1ccc(Br)cc21 (stereo not drawn)
[6]
  MIC: 1.47 µg/mL (≈ 1.82 µM)

## CC(=O)N1CCN(C(=O)c2nc3ccccc3s2)CC1
[1]
  -logMIC: 5.27
  MIC: 5.39 µM (≈ 1.56 µg/mL)
[3]
  cytotoxicity at 72 h, 50 ug/ml: 48.8%

## O=C(c1nc2cc(C(F)(F)F)ccc2s1)N1CCSCC1
[4]
  selectivity ratio: > 60
[1]
  MIC: 2.35 µM (≈ 0.781 µg/mL)
[3]
  cytotoxicity at 72 h, 50 ug/ml: 18.1%

## CC[C@@H](CO)NCCN[C@@H](CC)CO [ETHAMBUTOL]
[1]
  MIC: 7.64 µM (≈ 1.56 µg/mL)

## NNC(=O)c1ccncc1 [ISONIAZID]
[1]
  MIC: 0.72 µM (≈ 0.0987 µg/mL)

## NC(=O)c1cnccn1 [PYRAZINAMIDE]
[1]
  MIC: 50.8 µM (≈ 6.25 µg/mL)

## CO[C@H]1/C=C/O[C@@]2(C)Oc3c(C)c(O)c4c(O)c(c(/C=N/N5CCN(C)CC5)c(O)c4c3C2=O)NC(=O)/C(C)=C\C=C\[C@H](C)[C@H](O)[C@@H](C)[C@@H](O)[C@@H](C)[C@H](OC(C)=O)[C@@H]1C [RIFAMPIN]
[1]
  MIC: 0.24 µM (≈ 0.198 µg/mL)
